Source: PubChem
RGS4 act: potentiators or activators of RGS4. HEK293 M3R/inducible RGS4, carbachol calcium flux Fluo4; stronger effect = lower value. B-score at 10 µM. 310,000 tested, 0.92% active;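 active means B-score of the integrated calcium signal more than 4 SD below the library mean, with starting fluorescence not abnormally high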;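 further: negative B-score means reduced calcium response which marks RGS4 activation or potentiation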
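Detection: kinetic calcium fluorescence imaging with Fluo4-AM dye, 2 µM / Material: HEK293 cells with stable M3R and inducible RGS4 / Schedule: recording 10 s baseline at 1 Hz, 100 s post-agonist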
MrgX1 antagonist: blocks BAM8-22 activation of human MrgX1 receptor | Q96LB2 | MRGX1-HEK293 calcium flux, Fluo-4, BAM8-22 antagonism; stronger effect = lower value | B-score at 10 µM | 310,000 tested, 1.3% active | AID 588676;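 active means calcium-response B-score plate-corrected more than 3 library SD below zero, starting fluorescence within 5 deviations, no agonist response on first addition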;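 further: peak minus trough fluorescence over baseline after final BAM8-22 challenge near maximal dose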
Hep lipid drop: hepatic lipid droplet formation modulation | AID 1656 | AML12 mouse hepatocytes, oleate lipid droplets, BODIPY imaging | 240,000 tested, 0.4% active | inhibition, % at 6.5 µM;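 active means lipid droplet intensity inhibited by at least 50%, with more than 500 cells counted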
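System: AML12 hepatocytes (mouse). Probe or stimulus: oleic acid at 100 µM to induce lipid droplet formation. Times: overnight treatment with compound plus oleate. Detection: Image-based BODIPY and DAPI two-channel analysis. Evaluation: percent inhibition of filter-corrected integrated lipid droplet intensity per well.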
MrgX1 PAM: human MrgX1 positive allosteric modulation, primary screen; Q96LB2; MrgX1-HEK293, Fluo-4 calcium flux, FDSS; stronger effect = higher value; B-score at 10 µM; 310,000 tested, 0.63% active;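 active means plate-corrected calcium response at least 3 library SD above typical, normal starting fluorescence, not activating the receptor alone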;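 further: compound read alongside a low EC10 to EC30 dose of BAM8-22 agonist; peak minus trough fluorescence over baseline measured at the second addition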
MrgX1 ag: agonists of human MrgX1 receptor; Q96LB2; MrgX1-HEK293 cells, Fluo-4 calcium fluorescence, agonist mode; stronger effect = higher value; B-score at 10 µM; 310,000 tested, 0.44% active;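 active means calcium response B-score plate-corrected fluorescence ratio at least 3 library SD, with starting fluorescence B-score inside 5 SD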
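Assay system: stable human MrgX1 HEK293 cell line. Quantity: 15,000 cells per well. Schedule: cells plated overnight, dye loaded 0.5 h 37 °C, 0.5 h room temperature. Detection: Fluo-4 NW calcium-flux fluorescence, kinetic read. Read-out basis: peak-minus-minimum fluorescence over baseline, converted to B scores. Control set: positive and negative control wells on each plate.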
RGS4 block: human RGS4 inhibition | HEK293 M3R/RGS4 inducible, Fluo-4 calcium flux; stronger effect = higher value; triggered by carbachol at its EC20 | 310,000 tested, 0.45% active | AID 463165 | P49798 | B-score at 10 µM;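 active means B-score, a plate-corrected calcium signal, over three deviations above library mean, with baseline fluorescence within five deviations of library mean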;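 further: RGS4 expression induced by doxycycline in cells with stable M3 receptor; B-score is computed from the integrated fluorescence ratio over baseline after carbachol; higher B-score means a larger calcium signal and so more RGS4 inhibition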
Target sequence (P49798 whole entry, looked up): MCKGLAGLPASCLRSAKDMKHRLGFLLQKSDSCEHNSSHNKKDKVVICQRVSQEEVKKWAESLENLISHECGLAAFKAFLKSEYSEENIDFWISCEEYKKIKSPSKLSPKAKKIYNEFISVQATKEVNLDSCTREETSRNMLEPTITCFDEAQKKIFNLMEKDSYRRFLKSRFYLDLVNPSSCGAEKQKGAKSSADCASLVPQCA
RGS4 activ val: RGS4 activation, validation assay | shares compounds with RGS4 act | HEK293 M3R/RGS4 inducible, carbachol calcium flux Fluo4 | inhibition, % at 10 µM | 1,100 tested, 89% active | AID 602282;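 active means inhibition above 3 SD of the buffer control wells, cut at about 41% in these data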;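 further: signal is the integrated peak-minus-minimum Fluo4 fluorescence over baseline ratio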
M3R Ca counter: activity in cells without induced RGS4 expression | shares compounds with RGS4 act | HEK293 M3R non-induced RGS4, Fluo4 calcium flux; after carbachol challenge at its EC90 | inhibition, % at 10 µM | 1,100 tested, 82% active;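 active means inhibition exceeding 3 SD of buffer-only control wells, cut at about 26% in these data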;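 further: percent drop in integrated peak-minus-baseline over baseline Fluo4 ratio after carbachol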
Starred values were filed as active, the others as inactive; i = inactive; · = no result shown. Compounds with a hit are over-represented: about 3.8% of the library has one in this group of screens.

SMILES	RGS4 act	MrgX1 antagonist	Hep lipid drop	MrgX1 PAM	MrgX1 ag	RGS4 block	RGS4 activ val	M3R Ca counter
Cc1ccc(S(=O)(=O)N2CCN(C(=O)c3cc4c(C)nn(-c5ccccc5C)c4s3)CC2)cc1	-8.52*	i	·	i	i	i	83.0*	33.8*
CC(=O)N1c2ccccc2C(C)CC12CCCCC2 (stereo not drawn)	-7.79*	i	-40.1	i	i	i	85.5*	37.3*
CC(=O)c1c(C)[nH]c(C(=O)Nc2nc(-c3ccc(Cl)cc3)cs2)c1C	-8.24*	i	-2.0	i	i	i	94.0*	91.8*
CCn1c(SCC#N)nc2c(c1=O)C1(CCCC1)Cc1ccccc1-2	-10.4*	i	·	i	i	i	69.0*	83.8*
COC(=O)c1ccc(CNC(=O)CSc2nc3sc(C)c(C)c3c(=O)n2C)o1	-8.15*	i	-9.4	i	i	i	50.5*	0.0
Cc1ccc(-c2nnc(N3CCN(c4ccccn4)CC3)c3ccccc23)cc1	-7.68*	i	-8.5	i	i	i	93.5*	90.8*
Cc1ccc(N(C)C(=O)CN(C)S(=O)(=O)c2ccc3c(c2)n(C)c(=O)c(=O)n3C)cc1	i	i	-24.3	i	i	i	·	·
C=C(C)COc1ccc(-c2[nH]ncc2Oc2ccccc2OCC)c(O)c1	-7.74*	i	-3.1	i	i	i	91.0*	91.8*
Cn1c(=O)[nH]c(=O)c2c1nc(SCc1ccccc1Cl)n2CC(N)=O	i	i	3.3	i	i	i	·	·
O=c1cc(N2CCCCC2)c(-c2ccccc2)nn1Cc1ccc(Cl)cc1	i	i	·	i	i	i	·	·
COc1cc(C2C3=C(CCCC3=O)Nc3[nH]n(-c4ccccc4)c(=O)c32)ccc1O (stereo not drawn)	·	i	·	i	i	·	·	·
CCOc1ccc(Cc2n[nH]c(=S)n2Cc2ccccc2)cc1	-8.8*	i	2.1	i	i	i	61.0*	83.8*
O=C(OCC(=O)N1CCc2ccccc21)c1c2c(nc3ccccc13)CCCC2	-9.06*	i	26.6	i	i	i	80.5*	83.8*
Fc1cccc(Nc2nc3ccccc3n3nnnc23)c1	i	i	·	i	i	i	·	·
COc1c(/C=N/Nc2ccc(C(=O)O)cc2)c(CCN(C)C(C)=O)cc2c1OCO2	i	i	1.9	i	i	i	·	·
CC(=O)c1ccc(N/N=C(/C(N)=O)C2=NC(C)(C)Cc3ccccc32)cc1	i	i	4.5	i	i	i	·	·
Cc1cc(C)cc(N(C(C)C(=O)NCCC2=CCCCC2)S(C)(=O)=O)c1 (stereo not drawn)	i	i	-21.2	i	i	i	·	·
O=C(CC1CCS(=O)(=O)C1)NC1CCCCC1 (stereo not drawn)	-9.32*	i	·	i	i	i	0.0	0.0
Cc1sc2nc(SCC(=O)NCc3ccco3)n(C)c(=O)c2c1C	i	i	·	i	i	i	·	·
O=S(=O)(Nc1nc2ccccc2[nH]1)c1ccccc1	-8.16*	i	·	i	i	i	91.0*	38.8*
Cc1cccc(NC(=O)Nc2ccc(S(N)(=O)=O)cc2)c1	i	i	15.5	i	i	i	·	·
O=C(NCc1ccc2c(c1)OCO2)c1ccc(C2SCC(=O)N2Cc2ccco2)cc1 (stereo not drawn)	-7.68*	i	-2.3	i	i	i	71.0*	83.8*
OCc1nc2ccccc2n1Cc1c(F)cccc1Cl	i	i	-18.4	i	i	i	·	·
COc1ccc(NC(=O)C2CCCN2C(=O)NC2CCCCC2)cc1 (stereo not drawn)	i	i	9.8	i	i	i	·	·
